Measurements reported in ChEMBL document CHEMBL5107952, “Synthesis of low-molecular weight fucoidan derivatives and their binding abilities to SARS-CoV-2 spike proteins” (RSC Med Chem, 2021).

How the values were obtained:
Format in all cases: cell-based, Severe acute respiratory syndrome coronavirus 2
[1] = (§1) Competitive inhibition of biotinylated heparin binding to His-tagged SARS-COV-2 P.1 variant recombinant spike glycoprotein L18F/T20N/P26S/D138Y/R190S/K417T/E484K/N501Y/H655Y/T1027I mutant expressed in Expi293F cells incubated for 300 sec by biolayer interferometry streptavidin sensor based assay
Summary of the method: (§2)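 Same heparin-competition BLI format with variant S proteins (B.1.1.7, B.1.351, P.1). Biotinylated heparin sat on streptavidin sensors, and S protein (1 μM) was in TBS (20 mM Tris, pH 7.4, 0.02% BSA). Bound (%) was read from the BLI signal. IC50 was fitted and converted to Ki via Cheng–Prusoff.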

[2] = (§3) Competitive inhibition of biotinylated heparin binding to His-tagged SARS-COV-2 B.1.1.7 variant recombinant spike glycoprotein del69-70/del144/N501Y/A570D/D614G/P681H/T716I/S982A/D1118H mutant expressed in Expi293F cells assessed as inhibition constant incubated for 120 sec by biolayer interferometry streptavidin sensor based assay; summary of the method: as §2
[3] = as §1, with “cells assessed as inhibition constant” for “cells”; summary of the method: as §2
[4] = (§4) Competitive inhibition of biotinylated heparin binding to His-tagged SARS-COV-2 B.1.351 variant recombinant spike glycoprotein D80A/D215G/K417N/E484K/N501Y/D614G/A701V mutant expressed in Expi293F cells incubated for 120 sec by biolayer interferometry streptavidin sensor based assay; summary of the method: as §2
[5] = as §3, with “cells” for “cells assessed as inhibition constant”; summary of the method: as §2
[6] = as §4, with “cells assessed as inhibition constant” for “cells”; summary of the method: as §2

In the case of `CCCCCCCCO[C@H]1O[C@@H](C)[C@@H](O[C@@H]2O[C@@H](C)[C@@H](O[C@@H]3O[C@@H](C)[C@@H](O[C@@H]4O[C@@H](C)[C@@H](OS(=O)(=O)O)[C@@H](OS(=O)(=O)O)[C@@H]4OS(=O)(=O)O)[C@@H](OS(=O)(=O)O)[C@@H]3OS(=O)(=O)O)[C@@H](OS(=O)(=O)O)[C@@H]2OS(=O)(=O)O)[C@@H](OS(=O)(=O)O)[C@@H]1OS(=O)(=O)O`, the IC50 [1] is reported as 65.6 µM, the Ki [2] is reported as 10.1 µM and the Ki [3] is reported as 6.98 µM. For the same compound, the IC50 [4] was 85.9 µM, the IC50 [5] was 35 µM and the Ki [6] was 6.67 µM.
